In ChEMBL document CHEMBL3804796, “Discovery of Novel 3,3-Disubstituted Piperidines as Orally Bioavailable, Potent, and Efficacious HDM2-p53 Inhibitors” (ACS Med Chem Lett, 2016):
Converted amounts (≈) assume the structure as drawn. The source made the active and inactive calls. No cut-off for these calls is given here.

Columns and labels:
[1] = biological target: Tumour suppressor p53/oncoprotein Mdm2 (Homo sapiens, UniProt Q00987); experiment: Inhibition of MDM2/p53 interaction in human HCT116 cells assessed as activation of p53 transcription by luciferase reporter gene assay; type: cell-based, HCT-116
Summary of the method: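 p53 transcriptional activation measured in HCT116 cells with a p53 response element–driven luciferase reporter (P53RE-Luc).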

[2] = tested on: MOLT-3; experiment: Antiproliferative activity against human MOLT3 cells expressing wild type p53 after 72 hrs by CellTitre-Glo assay; type: functional, cell-based
Summary of the method: (§1)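 Cell lines exposed to compound for 72 h; viability read by CellTiter-Glo and IC50 derived. p53 coding-region mutation status of each line established by direct sequencing.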

[3] = Solubility of compound in pH 7.4 phosphate buffer; type: physicochemical
[4] = tested on: CAKI-1; experiment: Antiproliferative activity against human Caki1 cells expressing wild type p53 after 72 hrs by CellTitre-Glo assay; type: functional, cell-based; summary of the method: as §1
[5] = Antitumor activity against human SJSA1 cells xenografted in nude mouse assessed as tumor growth inhibition at 50 mg/kg, po qd administered with cycle of 3 days on, 4 days off for 30 days relative to control; type: functional; details: SJSA-1, po, read-out: TGI
Summary of the method: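 Nude mice bearing SJSA-1 osteosarcoma xenografts, n = 5 per group. Oral dosing in 20% HPBCD, given either intermittently (daily, 3 days on/4 days off) or continuously daily. Body weight was monitored against a vehicle control group.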

[6] = Fraction unbound in dog plasma; type: ADME, cell-free, Canis lupus familiaris
[7] = tested on: MES-SA; experiment: Antiproliferative activity against human MES-SA cells expressing wild type p53 after 72 hrs by CellTitre-Glo assay; type: functional, cell-based; summary of the method: as §1
[8] = tested on: MCF7; experiment: Antiproliferative activity against human MCF7 cells expressing wild type p53 after 72 hrs by CellTitre-Glo assay; type: functional, cell-based; summary of the method: as §1
[9] = Antiproliferative activity against human SJSA1 cells expressing wild type p53 after 72 hrs by CellTitre-Glo assay; details: SJSA-1, 72 h
[10] = tested on: SR; experiment: Antiproliferative activity against human SR cells expressing wild type p53 after 72 hrs by CellTitre-Glo assay; type: functional, cell-based; summary of the method: as §1
[11] = tested on: DOHH-2; experiment: Antiproliferative activity against human DOHH2 cells expressing wild type p53 after 72 hrs by CellTitre-Glo assay; type: functional, cell-based; summary of the method: as §1
[12] = tested on: SJSA-1; experiment: Induction of apoptosis in human SJSA1 cells assessed as caspase 3/7 activation; type: functional, cell-based
[13] = tested on: CWR22R; experiment: Antiproliferative activity against human 22Rv1 cells expressing wild type p53 after 72 hrs by CellTitre-Glo assay; type: functional, cell-based; summary of the method: as §1
[14] = tested on: SJSA-1; experiment: Selectivity ratio of IC50 for human SK-UT-1 cells harboring mutant p53 to IC50 for human SJSA1 cells expressing wild type p53; type: functional
Summary of the method: (§2)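 Ratio of two IC50s, each from a 72 h CellTiter-Glo viability assay. p53 coding-region status was confirmed by direct sequencing. The ratio is p53-mutant (SK-UT-1) or p53-null (H1299) IC50 divided by wild-type p53 (SJSA-1 or HCT116) IC50.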

[15] = tested on: EOL1; experiment: Antiproliferative activity against human EOL-1 cells expressing wild type p53 after 72 hrs by CellTitre-Glo assay; type: functional, cell-based; summary of the method: as §1
[16] = Fraction unbound in monkey plasma; type: ADME, cell-free, Macaca mulatta; details: rhesus monkey
[17] = tested on: Rhesus monkey; experiment: Dose normalized AUC (0 to 24 hrs) in monkey at 1 mg/kg, po administered as single dose; type: ADME, organism-based, Macaca mulatta; details: in vivo
Summary of the method: (§3)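 Single oral dose of 1 mg/kg. Vehicle was 20% HPBCD for mouse and 0.4% HPMC for dog and monkey. Plasma AUC over 0–24 h, dose-normalized, reported in μM·h.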

[18] = tested on: ACHN; experiment: Antiproliferative activity against human ACHN cells expressing wild type p53 after 72 hrs by CellTitre-Glo assay; type: functional, cell-based; summary of the method: as §1
[19] = tested on: ZR-75-1; experiment: Antiproliferative activity against human ZR-75-1 cells expressing wild type p53 after 72 hrs by CellTitre-Glo assay; type: functional, cell-based; summary of the method: as §1
[20] = tested on: CESS; experiment: Antiproliferative activity against human CESS cells expressing wild type p53 after 72 hrs by CellTitre-Glo assay; type: functional, cell-based; summary of the method: as §1
[21] = tested on: A549; experiment: Antiproliferative activity against human A549 cells expressing wild type p53 after 72 hrs by CellTitre-Glo assay; type: functional, cell-based; summary of the method: as §1
[22] = biological target: Cytochrome P450 3A4 (Homo sapiens, UniProt P08684); experiment: Inhibition of CYP3A4 (unknown origin); type: ADME
[23] = tested on: NALM-6; experiment: Antiproliferative activity against human NALM6 cells expressing wild type p53 after 72 hrs by CellTitre-Glo assay; type: functional, cell-based; summary of the method: as §1
[24] = tested on: CMLT1; experiment: Antiproliferative activity against human CMLT1 cells expressing wild type p53 after 72 hrs by CellTitre-Glo assay; type: functional, cell-based; summary of the method: as §1
[25] = tested on: BC1; experiment: Antiproliferative activity against human BC1 cells expressing wild type p53 after 72 hrs by CellTitre-Glo assay; type: functional, cell-based; summary of the method: as §1
[26] = tested on: A549; experiment: Antitumor activity against human A549 cells xenografted in nude mouse assessed as tumor growth inhibition at 200 mg/kg, po qd continuously for 30 days relative to control; type: functional; details: 720 h, read-out: TGI
Summary of the method: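 Mice bearing A549 NSCLC xenografts. The test agent was given orally, either daily or intermittently (daily for 3 days, then 4 days off). Paclitaxel was given at 20 mg/kg ip weekly, alone or in combination. Read-out was tumor growth inhibition.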

[27] = Fraction unbound in mouse plasma; type: ADME, cell-free
[28] = tested on: MOLT-4; experiment: Antiproliferative activity against human MOLT4 cells expressing wild type p53 after 72 hrs by CellTitre-Glo assay; type: functional, cell-based; summary of the method: as §1
[29] = tested on: A-375; experiment: Antiproliferative activity against human A375 cells expressing wild type p53 after 72 hrs by CellTitre-Glo assay; type: functional, cell-based; summary of the method: as §1
[30] = biological target: hERG (KCNH2) (Homo sapiens, UniProt Q12809); experiment: Inhibition of human ERG at 6 uM relative to control
Summary of the method: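 hERG inhibition measured by voltage clamp at 6 μM compound.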

[31] = tested on: Mus musculus; experiment: Toxicity in nude mouse xenografted with human SJSA1 cells assessed as body weight loss at 50 to 200 mg/kg, po qd administered with cycle of 3 days on, 4 days off for 30 days; type: organism-based, SJSA-1; details: in vivo
Summary of the method: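 Nude mice bearing SJSA-1 osteosarcoma xenografts, n = 5 per group. Dosing was oral in 20% HPBCD, either continuous daily at 100 and 200 mpk or intermittent (daily for 3 days on, 4 days off). Body weight was compared against a vehicle-control group.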

[32] = tested on: KU812; experiment: Antiproliferative activity against human KU812 cells expressing wild type p53 after 72 hrs by CellTitre-Glo assay; type: functional, cell-based; summary of the method: as §1
[33] = tested on: LNCaP; experiment: Antiproliferative activity against human LNCAP cells expressing wild type p53 after 72 hrs by CellTitre-Glo assay; type: functional, cell-based; summary of the method: as §1
[34] = tested on: Canis familiaris; experiment: Dose normalized AUC (0 to 24 hrs) in dog at 1 mg/kg, po administered as single dose; type: ADME, organism-based, Canis lupus familiaris; details: in vivo; summary of the method: as §3
[35] = tested on: SJSA-1; experiment: Selectivity ratio of IC50 for p53 null human H1299 cells to IC50 for human SJSA1 cells expressing wild type p53; type: functional; summary of the method: as §2
[36] = tested on: UACC-62; experiment: Antiproliferative activity against human UACC62 cells expressing wild type p53 after 72 hrs by CellTitre-Glo assay; type: functional, cell-based; summary of the method: as §1
[37] = Clearance in mouse at 2 mg/kg, iv; type: ADME, organism-based; details: in vivo
[38] = tested on: NCI-H292; experiment: Antiproliferative activity against human NCI-H292 cells expressing wild type p53 after 72 hrs by CellTitre-Glo assay; type: functional, cell-based; summary of the method: as §1
[39] = Intrinsic clearance in human liver microsomes; type: ADME; details: read-out: CLH
[40] = Fraction unbound in human plasma; type: ADME, cell-free

Sequence of hERG (KCNH2) (Q12809 whole entry): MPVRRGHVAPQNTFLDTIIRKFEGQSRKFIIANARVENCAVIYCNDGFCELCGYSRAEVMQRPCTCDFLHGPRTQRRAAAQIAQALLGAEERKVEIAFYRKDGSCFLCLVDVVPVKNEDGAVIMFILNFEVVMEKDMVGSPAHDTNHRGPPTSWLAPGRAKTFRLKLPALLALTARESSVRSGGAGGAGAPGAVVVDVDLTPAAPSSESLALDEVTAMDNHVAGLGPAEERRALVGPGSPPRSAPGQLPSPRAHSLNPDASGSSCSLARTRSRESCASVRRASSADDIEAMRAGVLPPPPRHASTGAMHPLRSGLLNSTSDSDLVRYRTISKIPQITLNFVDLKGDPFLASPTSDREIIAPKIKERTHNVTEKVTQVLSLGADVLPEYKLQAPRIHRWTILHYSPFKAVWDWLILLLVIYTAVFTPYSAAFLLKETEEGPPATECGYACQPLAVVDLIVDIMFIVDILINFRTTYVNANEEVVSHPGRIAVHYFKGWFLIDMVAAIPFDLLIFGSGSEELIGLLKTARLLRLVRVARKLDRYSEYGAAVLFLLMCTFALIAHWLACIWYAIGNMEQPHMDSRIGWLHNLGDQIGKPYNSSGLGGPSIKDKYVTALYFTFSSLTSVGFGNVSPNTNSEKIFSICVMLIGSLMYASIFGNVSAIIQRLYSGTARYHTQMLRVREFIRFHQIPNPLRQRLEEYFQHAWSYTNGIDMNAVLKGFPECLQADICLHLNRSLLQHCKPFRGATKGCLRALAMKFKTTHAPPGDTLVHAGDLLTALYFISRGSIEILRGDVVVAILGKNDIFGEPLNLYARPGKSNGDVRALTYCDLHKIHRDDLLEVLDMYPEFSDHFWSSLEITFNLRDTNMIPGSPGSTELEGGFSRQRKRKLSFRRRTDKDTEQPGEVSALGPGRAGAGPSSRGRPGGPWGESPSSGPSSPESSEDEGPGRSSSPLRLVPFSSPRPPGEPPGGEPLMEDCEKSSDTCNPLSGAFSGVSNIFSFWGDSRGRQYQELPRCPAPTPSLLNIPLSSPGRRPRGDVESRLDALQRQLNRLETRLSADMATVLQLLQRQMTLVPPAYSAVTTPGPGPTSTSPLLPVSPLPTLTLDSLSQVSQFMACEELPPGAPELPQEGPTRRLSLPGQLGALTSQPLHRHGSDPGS
Sequence of Cytochrome P450 3A4 (P08684 whole entry): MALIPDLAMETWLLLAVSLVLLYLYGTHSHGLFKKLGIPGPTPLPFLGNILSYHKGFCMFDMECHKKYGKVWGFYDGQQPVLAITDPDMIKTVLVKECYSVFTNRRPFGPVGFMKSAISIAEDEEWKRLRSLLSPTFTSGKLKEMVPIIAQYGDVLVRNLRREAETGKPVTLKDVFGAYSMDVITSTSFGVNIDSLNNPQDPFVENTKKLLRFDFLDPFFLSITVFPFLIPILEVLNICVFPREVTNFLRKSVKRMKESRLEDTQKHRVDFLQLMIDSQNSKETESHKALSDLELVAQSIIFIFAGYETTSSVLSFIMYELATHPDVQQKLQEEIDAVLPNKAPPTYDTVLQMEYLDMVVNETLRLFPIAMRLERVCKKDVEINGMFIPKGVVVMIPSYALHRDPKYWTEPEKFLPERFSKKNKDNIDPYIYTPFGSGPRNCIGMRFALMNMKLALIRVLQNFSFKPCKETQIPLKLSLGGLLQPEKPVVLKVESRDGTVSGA
Sequence of Tumour suppressor p53/oncoprotein Mdm2 (P04637 whole entry): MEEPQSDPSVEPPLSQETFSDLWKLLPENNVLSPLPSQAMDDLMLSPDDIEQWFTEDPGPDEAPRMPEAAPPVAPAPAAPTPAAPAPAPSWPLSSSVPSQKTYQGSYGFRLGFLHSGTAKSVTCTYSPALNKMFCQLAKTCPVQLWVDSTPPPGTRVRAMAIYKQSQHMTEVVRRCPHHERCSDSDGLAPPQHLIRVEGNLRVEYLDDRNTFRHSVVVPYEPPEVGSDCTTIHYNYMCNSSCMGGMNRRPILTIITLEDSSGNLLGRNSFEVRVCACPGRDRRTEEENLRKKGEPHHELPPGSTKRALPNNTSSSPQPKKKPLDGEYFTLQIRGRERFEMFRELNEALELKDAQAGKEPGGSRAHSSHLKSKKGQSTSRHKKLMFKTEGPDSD
Sequence of Tumour suppressor p53/oncoprotein Mdm2 (Q00987 whole entry): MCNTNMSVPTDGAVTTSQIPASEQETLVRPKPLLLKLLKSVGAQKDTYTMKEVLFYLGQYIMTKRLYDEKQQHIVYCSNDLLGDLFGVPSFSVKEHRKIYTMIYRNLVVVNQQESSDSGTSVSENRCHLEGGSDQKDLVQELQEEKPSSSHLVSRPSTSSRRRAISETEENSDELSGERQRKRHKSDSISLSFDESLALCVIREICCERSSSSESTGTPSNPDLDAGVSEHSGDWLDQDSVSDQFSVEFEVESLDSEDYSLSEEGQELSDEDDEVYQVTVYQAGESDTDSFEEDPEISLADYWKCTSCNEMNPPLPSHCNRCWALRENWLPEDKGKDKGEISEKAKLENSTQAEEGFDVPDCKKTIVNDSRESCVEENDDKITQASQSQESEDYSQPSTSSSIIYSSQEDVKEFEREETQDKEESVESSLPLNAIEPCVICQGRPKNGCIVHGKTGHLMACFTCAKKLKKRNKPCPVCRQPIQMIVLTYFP

For `CCC[C@H]1N(C(=O)c2cnccc2C(F)(F)F)CCC[C@@]1(Oc1csc(C(F)(F)F)c1)C(=O)N1CCN(c2ccccc2OCCCC(=O)O)CC1`, the EC50 [1] was 100 nM, the Activity [2] was “Active” and the solubility [3] was 100 µM (≈ 75.7 µg/mL). For the same molecule, the Activity [4] was “Active”, the inhibition in vivo at 50 mg/kg [5] was 92% and the fraction unbound [6] was 0.02. The Activity [7] was “Active”, the Activity [8] was “Active” and the IC50 [9] was 80 nM. The Activity [10] was “Active”, the Activity [11] was “Active” and the IC50 [12] was 90 nM. For the same molecule, the Activity [13] was “Active”, the “Ratio IC50” value [14] was over 500 and the Activity [15] was “Active”. For the same molecule, the fraction unbound [16] was 0.05, the AUC/dose [17] was 0.2 µM·h and the Activity [18] was “Active”. For the same molecule, the Activity [19] was “Active”, the Activity [20] was “Active” and the Activity [21] was “Active”. The IC50 [22] was over 50000 nM, the Activity [23] was “Active” and the Activity [24] was “Active”. For the same molecule, the Activity [25] was “Active”, the inhibition in vivo at 200 mg/kg [26] was 75% and the fraction unbound [27] was 0.03. For the same molecule, the Activity [28] was “Active”, the Activity [29] was “Active” and the inhibition at 6 µM [30] was 20%. The Activity [31] was “Non-toxic”, the Activity [32] was “Active” and the Activity [33] was “Active”. The AUC/dose [34] was 5.8 µM·h, the “Ratio IC50” value [35] was over 500 and the Activity [36] was “Active”. For the same molecule, the clearance [37] was 133 mL/min/kg, the Activity [38] was “Active” and the CLint scaled [39] was 3 mL/min/kg. It also gave a fraction unbound [40] of 0.04.
